Compound activity (PubChem)
RAD52 anneal inh: inhibitors of human RAD52 DNA annealing. AID 651710. P43351. inhibition, % at 18.7 µM. recombinant RAD52 DNA annealing, FRET fluorescence. 360,000 tested, 0.46% active;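 active = every replicate showing at least 50% inhibition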
Target sequence (P43351 whole entry, looked up): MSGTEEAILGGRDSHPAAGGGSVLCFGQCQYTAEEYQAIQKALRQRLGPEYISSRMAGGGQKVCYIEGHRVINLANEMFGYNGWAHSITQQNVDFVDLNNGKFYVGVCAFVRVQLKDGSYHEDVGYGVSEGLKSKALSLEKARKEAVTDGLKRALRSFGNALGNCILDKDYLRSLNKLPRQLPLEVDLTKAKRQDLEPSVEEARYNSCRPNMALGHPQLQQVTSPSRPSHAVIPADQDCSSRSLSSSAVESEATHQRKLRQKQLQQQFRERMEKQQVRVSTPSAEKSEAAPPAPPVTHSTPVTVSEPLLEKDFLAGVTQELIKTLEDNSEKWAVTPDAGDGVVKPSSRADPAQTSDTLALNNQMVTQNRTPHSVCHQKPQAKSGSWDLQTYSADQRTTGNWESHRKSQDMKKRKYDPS
FN deposition inh: fibronectin deposition inhibition; AH1F fibroblasts, Alexa488-fibronectin deposition fluorescence, overnight; AID 743247; 350,000 tested, 0.086% active; inhibition, % at 12.6 µM;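 active = mean inhibition across replicates of 30% or more, regardless of how many single replicates reach that level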;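 note: positive control wells lacked labelled fibronectin entirely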
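Material: AH1F fibroblast monolayer depositing Alexa488-labelled fibronectin into matrix | Input: 10000 AH1F cells/well | Medium: DMEM plus 2% serum, read in PBS | Reagent: Alexa488-fibronectin, 24 nM final in well | Compound dosing: One dose per compound, pinned | Schedule: 1 h adhesion, overnight exposure | Measured by: Fluorescence at 485 nm excitation, 525 nm emission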
RAD54 inh: blocks human RAD54 Holliday junction branch migration | Q92698 | FAM/BHQ fluorescence | inhibition, % at 10.4 µM | 360,000 tested, 0.14% active;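 active = mean normalized replicate activity at least 40 and at least half of replicates scoring 40 or more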;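 note: 0% = median of neutral control wells and 100% = median of positive control wells; inhibitors cause a drop in the FAM fluorescence signal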
CaV13 FRET inh: Primary screen for inhibitors of IQ motif and Ca2+-dependent inactivation inhibitor domain binding in CACNA1D, Förster resonance energy transfer in living cells, …; inhibition, % at 12.3 µM; AID 743397; HEK cells, CFP/YFP FRET ICDI-IQ, plate reader, 10 min; percent FRET-ratio fall versus neutral wells; 340,000 tested, 0.098% active;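 active = mean replicate inhibition of at least 30% and at least 1% of replicates passing that level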;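 note: 0% = median of the neutral control wells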
N-glyco inh: blocks N-linked glycosylation in D54 reporter cells; D54 ERlucT glycosylation luciferase reporter, 24 h; percent of 100 nM tunicamycin response; reporter increase, % at 12.5 µM; 360,000 tested, 0.23% active;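 active = mean luciferase reporter signal, scaled so untreated is 0 and the glycosylation-blocking control 100, at or above a set limit in every replicate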;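 note: luciferase carries N-glycosylation sites so blocking glycosylation raises the light; 0% = median of neutral control wells and 100% = median of 100 nM tunicamycin wells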
* = called active by the depositor; ? = inconclusive; / = not tested or not shown; + = active, no number; ! = not confirmed by another sample. Most compounds without a hit are left out; they make up all but 0.7% or so of the library.

SMILES	RAD52 anneal inh	FN deposition inh	RAD54 inh	CaV13 FRET inh	N-glyco inh
CC(=O)Nc1ccc(NC(=O)c2nc(S(=O)(=O)Cc3ccccc3)ncc2Cl)cc1	6	51*	-5	-6	-6
O=C(C[C@@H]1CC[C@@H]2[C@H](COC[C@@H](O)CN2S(=O)(=O)c2ccc(F)cc2)O1)NCC1CCCCC1	71*	-8	1	/	/
CCOC(=O)C1CCCN(C(=O)c2cc(-c3ccc(F)cc3)nc3ccccc23)C1 (stereo not drawn)	-8	/	6	-7	1
CC(C)NC(=O)N[C@H]1CC[C@@H](CC(=O)N2CCCCC2)O[C@@H]1CO	-5	8	0	/	/
N=c1c(C(=O)NCCc2ccccc2)cc2c(=O)n3ccccc3nc2n1CCCN1CCOCC1	45	1	28	12	4
C[C@@H]1CN([C@@H](C)CO)C(=O)c2cccc(NC(=O)Nc3cccc4ccccc34)c2O[C@H]1CN(C)S(=O)(=O)c1cn(C)cn1	/	-4	/	/	/
C[C@@H]1CN([C@@H](C)CO)C(=O)Cc2cc(NS(=O)(=O)c3ccc(F)cc3)ccc2O[C@H]1CN(C)C(=O)NC1CCCCC1	7	/	-9	/	/
O=c1oc2c(CN3CCN(CCO)CC3)c(O)ccc2cc1-c1ccccn1	1	-3	6	+	0
CCN1CCN(c2cc(C)c3cc(NC(=O)c4ccncc4)ccc3n2)CC1	-35	3	0	-5	-3
CC(C)C#Cc1cnc2c(c1)C(=O)N([C@H](C)CO)C[C@@H](C)[C@@H](CN(C)C(=O)Nc1ccccc1F)O2	2	4	3	/	/
COc1cccc(-c2ccc3c(c2)[C@@H]2[C@@H](CCN2C(=O)c2ccccc2F)[C@@H](CO)N3C)c1	69*	0	13	/	/
CCC1CCCCN1S(=O)(=O)c1ccc(NC(=O)c2nc(S(C)(=O)=O)ncc2Cl)cc1 (stereo not drawn)	-23	39*	-4	-15	-24
COc1ccccc1S(=O)(=O)N1C[C@@H]2N[C@H](C1)C2c1ccc(-c2ccccc2C)cc1 (stereo partly drawn)	/	7	/	/	/
O=C(c1ccccc1F)N1C[C@@H]2O[C@H](CNS(=O)(=O)c3ccccc3)CC[C@@H]21	59*	/	/	/	/
C[C@H](CO)N1C[C@H](C)[C@H](CN(C)C(=O)c2ccc3c(c2)OCO3)Oc2cc(-c3cncnc3)ccc2S1(=O)=O	6	1	4	/	/
O=C(NO)c1ccc(OC(F)F)cc1	2	-2	/	-5	36*
Cc1ccccc1NS(=O)(=O)c1ccc2c3c(cccc13)C(=O)N2C	3	1	4	-7	42*
CC1(C)CC(=O)C2=C(C1)OC(N)=C(C#N)[C@@H]2c1ccccc1[N+](=O)[O-]	-49	8	-90	179*	1
C[C@@H]1CN([C@@H](C)CO)C(=O)c2cc(NC(=O)Nc3ccc(F)cc3)ccc2O[C@@H](C)CCCCO[C@@H]1CN(C)Cc1ccncc1	/	0	3	/	/
C[C@H]1CN([C@@H](C)CO)C(=O)c2c(c3ccccc3n2C)-c2ccccc2CO[C@@H]1CN(C)C(=O)CCN(C)C	59*	-3	8	/	/
CCOC(=O)[C@H]1[C@H]2COc3ccc(C)cc3[C@@H]2N2C(=O)c3cc(OC)c(OC)cc3NC(=O)[C@@]12C	17	-1	-1	-10	9
C[C@H](CO)N1C[C@H](C)[C@H](CN(C)CC2CCCCC2)Oc2ccc(NC(=O)c3ccncc3)cc2C1=O	0	2	3	/	/
COc1ncnc2c1sc1nc(-c3ccccc3)c3c(c12)CCCC3	/	-5	/	-4	-4
C[C@@H]1CN([C@@H](C)CO)C(=O)c2cccc(NS(=O)(=O)c3cccs3)c2O[C@H]1CN(C)CC1CCCCC1	-4	7	5	/	/
O=C(CCN1C(=O)/C(=C/c2cccs2)SC1=S)N1CCCCC1	-129	1	-7	-11	50*
SMILES	RAD52 anneal inh	FN deposition inh	RAD54 inh	CaV13 FRET inh	N-glyco inh
COc1ccc(C(=O)NCCNc2nc3c(C)cccc3cc2C#N)cc1	-5	0	0	-15	2
C[C@H](CO)N1C[C@H](C)[C@@H](CN(C)Cc2ccc(-c3ccccc3)cc2)Oc2ccc(NC(=O)NC3CCCCC3)cc2C1=O	89*	/	2	/	/
O=C(C[C@H]1C[C@H]2c3cc(NC(=O)c4ccc5c(c4)OCO5)ccc3O[C@H]2[C@@H](CO)O1)NCc1ccc(Oc2ccccc2)cc1	-1	25	7	/	/
COCCNC(=S)Nc1ccc2nc(N3CCCC3)cc(C)c2c1	/	/	38	-9	1
C[C@@H]1CN([C@H](C)CO)C(=O)c2cc(C#CC3CCCCC3)cnc2O[C@H]1CN(C)C(=O)C1CCCCC1	2	6	-7	/	/
CCCC#Cc1ccc2c(c1)O[C@@H](CN(C)CC1CCOCC1)[C@@H](C)CN([C@@H](C)CO)S2(=O)=O	-11	/	-4	/	/
CCc1ccccc1NC(=O)Cn1nnc(C(=O)NCc2cccs2)c1N	/	11	/	-7	?
O=C(CN1C(=O)/C(=C/c2ccccc2)Sc2ccccc21)NCCCN1CCOCC1	-13	6	-3	-5	1
C[C@@H]1CN([C@H](C)CO)C(=O)c2c(c3ccccc3n2C)-c2ccccc2CO[C@H]1CN(C)C(=O)CCN(C)C	57*	-9	4	/	/
O=S(=O)(c1ccc(F)cc1)N1CCCCN2[C@H](C1)[C@H](c1ccc(C#CC3CCCC3)cc1)[C@@H]2CO	12	/	2	/	/
Cc1cccc(S(=O)(=O)N2CCCCN3[C@H](CO)[C@@H](c4ccc(-c5ccccc5)cc4)[C@H]3C2)c1	53*	/	0	/	/
COc1cc(C2C3=C(CC(C)(C)CC3=O)N(C)C3=C2C(=O)CC(C)(C)C3)cc(Br)c1O	0	9	3	35*	-1
COc1cccc(S(=O)(=O)N(C)C[C@@H]2Oc3ncc(C#Cc4ccc(F)cc4)cc3C(=O)N([C@H](C)CO)C[C@@H]2C)c1	3	/	-4	/	/
COc1ccc(NC(=O)C(Cl)=C(Cl)Cl)cn1	-14	19	/	-5	0
Cc1ccccc1-c1ccc(C2[C@@H]3CN(C(=O)C4CC4)C[C@H]2N3)cc1 (stereo partly drawn)	84*!	17	/	/	/
C[C@H]1CN([C@@H](C)CO)S(=O)(=O)c2ccc(C#CC3CCCCC3)cc2O[C@H]1CN(C)C	53*	-5	11	/	/
C[C@@]12C(=O)Nc3ccc(F)cc3C(=O)N1[C@H]1c3cc(Cl)ccc3OC[C@@H]1[C@@H]2c1ccccc1	-44	6	-12	-13	28*
C=CC(=O)N1C/C(=C/c2ccccc2)C(=O)/C(=C\c2ccccc2)C1	-18	40*	/	-5	-19
O=S(=O)(c1ccccc1)N1CCCCN2[C@H](CO)[C@H](c3ccc(-c4ccccc4F)cc3)[C@H]2C1	52*	-7	5	/	/
Cc1ccc(-c2ccc([C@H]3[C@H](CO)N4CCCCN(S(=O)(=O)c5cccc(C)c5)C[C@@H]34)cc2)cc1	50*	/	2	/	/
